Results: ChEMBL document CHEMBL4266027, “Cyanobufalins: Cardioactive Toxins from Cyanobacterial Blooms” (J Nat Prod, 2018)

Key:
[1] = tested on: BT-474; assay: Cytotoxicity against human BT474 cells assessed as decrease in cell viability after 72 hrs by MTS assay; type: functional, cell-based; settings: BT-474, 72 h
Procedure, shortened: (§1)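 Cell proliferation assay using the MTS reagent. Compounds were tested as a dilution series, and EC50 values were derived from the concentration–response data.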

[2] = tested on: SK-OV-3; assay: Cytotoxicity against human SKOV3 cells assessed as decrease in cell viability after 72 hrs by MTS assay; type: functional, cell-based; settings: SK-OV-3, 72 h; procedure, shortened: as §1
[3] = tested on: HepG2; assay: Cytotoxicity against human HepG2 cells assessed as decrease in cell viability after 72 hrs by MTS assay; type: functional, cell-based; settings: HepG2, 72 h; procedure, shortened: as §1
[4] = tested on: HT-1080; assay: Cytotoxicity against human HT1080 cells assessed as decrease in cell viability after 72 hrs by MTS assay; type: functional, cell-based; settings: HT-1080, 72 h; procedure, shortened: as §1
[5] = tested on: MES-SA; assay: Cytotoxicity against human MESSA cells assessed as decrease in cell viability after 72 hrs by MTS assay; type: functional, cell-based; procedure, shortened: as §1
[6] = tested on: MES-SA/Dx5; assay: Cytotoxicity against human MES-SA/Dx5 cells assessed as decrease in cell viability after 72 hrs by MTS assay; type: functional, cell-based; settings: MES-SA/Dx5, 72 h; procedure, shortened: as §1
[7] = tested on: 786-0; assay: Cytotoxicity against human 786-O cells assessed as decrease in cell viability after 72 hrs by MTS assay; type: functional, cell-based; settings: 786-0, 72 h; procedure, shortened: as §1
[8] = tested on: THP-1; assay: Cytotoxicity against human THP1 cells assessed as decrease in cell viability after 72 hrs by MTS assay; type: functional, cell-based; settings: THP-1, 72 h; procedure, shortened: as §1
[9] = tested on: MCF7; assay: Cytotoxicity against human MCF7 cells assessed as decrease in cell viability after 72 hrs by MTS assay; type: functional, cell-based; settings: MCF7, 72 h; procedure, shortened: as §1
[10] = Cytotoxicity against human LOX cells assessed as decrease in cell viability after 72 hrs by MTS assay; type: functional, cell-based; procedure, shortened: as §1
[11] = tested on: U-87 MG; assay: Cytotoxicity against human U87MG cells assessed as decrease in cell viability after 72 hrs by MTS assay; type: functional, cell-based, U-87MG ATCC; procedure, shortened: as §1
[12] = tested on: NCI-N87; assay: Cytotoxicity against human NCI-N87 cells assessed as decrease in cell viability after 72 hrs by MTS assay; type: functional, cell-based; settings: NCI-N87, 72 h; procedure, shortened: as §1
[13] = tested on: A549; assay: Cytotoxicity against human A549 cells assessed as decrease in cell viability after 72 hrs by MTS assay; type: functional, cell-based; settings: A549, 72 h; procedure, shortened: as §1
[14] = tested on: NCI-H1975; assay: Cytotoxicity against human NCI-H1975 cells assessed as decrease in cell viability after 72 hrs by MTS assay; type: functional, cell-based; settings: NCI-H1975, 72 h; procedure, shortened: as §1
[15] = tested on: MV4-11; assay: Cytotoxicity against human MV411 cells assessed as decrease in cell viability after 72 hrs by MTS assay; type: functional, cell-based; settings: MV4-11, 72 h; procedure, shortened: as §1
[16] = tested on: MDA-MB-468; assay: Cytotoxicity against human MDA-MB-468 cells assessed as decrease in cell viability after 72 hrs by MTS assay; type: functional, cell-based; settings: MDA-MB-468, 72 h; procedure, shortened: as §1
[17] = tested on: HUVEC; assay: Cytotoxicity against human HUVEC cells assessed as decrease in cell viability after 72 hrs by MTS assay; type: cell-based; procedure, shortened: as §1
[18] = tested on: MRC5; assay: Cytotoxicity against human MRC5 cells assessed as decrease in cell viability after 72 hrs by MTS assay; type: cell-based; settings: MRC5, 72 h; procedure, shortened: as §1
[19] = tested on: H22; assay: Cytotoxicity against mouse H22 cells assessed as decrease in cell viability after 72 hrs by MTS assay; type: functional, cell-based; settings: H22, 72 h; procedure, shortened: as §1
[20] = tested on: CCRF S-180; assay: Cytotoxicity against mouse S180 cells assessed as decrease in cell viability after 72 hrs by MTS assay; type: functional, cell-based; settings: CCRF S-180, 72 h; procedure, shortened: as §1
[21] = tested on: Cardiac muscle cell; assay: Toxicity in human inducible pluripotent stem cell derived cardiomyocytes assessed as change in beating amplitude at 0.32 nM after 33 mins; type: cell-based; settings: 0.55 h, 0.00032 µM
Procedure, shortened: (§2)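 Human iPSC-derived cardiomyocytes (Cor.4U) were grown to stable beating cultures and monitored by impedance in real time with 20 s recordings. Compounds were given as a dilution series from 0.32 nM to 5 μM, dosed twice 24 h apart, with monitoring over 48 h. Beating amplitude was taken from each negative peak to the following positive peak and reported as % change.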

[22] = tested on: Cardiac muscle cell; assay: Toxicity in human inducible pluripotent stem cell derived cardiomyocytes assessed as change in beating amplitude at 0.32 nM after 66 mins; type: cell-based; settings: 1.1 h, 0.00032 µM; procedure, shortened: as §2
[23] = tested on: Cardiac muscle cell; assay: Toxicity in human inducible pluripotent stem cell derived cardiomyocytes assessed as change in beating amplitude at 0.32 nM after 12 hrs; type: cell-based; settings: 0.00032 µM; procedure, shortened: as §2
[24] = tested on: Cardiac muscle cell; assay: Toxicity in human inducible pluripotent stem cell derived cardiomyocytes assessed as change in beating amplitude at 0.32 nM after 24 hrs; type: cell-based; settings: 0.00032 µM; procedure, shortened: as §2
[25] = tested on: Cardiac muscle cell; assay: Toxicity in human inducible pluripotent stem cell derived cardiomyocytes assessed as change in beating amplitude at 0.32 nM after 36 hrs; type: cell-based; settings: 0.00032 µM; procedure, shortened: as §2
[26] = tested on: Cardiac muscle cell; assay: Toxicity in human inducible pluripotent stem cell derived cardiomyocytes assessed as change in beating amplitude at 0.32 nM after 48 hrs; type: cell-based; settings: 0.00032 µM; procedure, shortened: as §2
[27] = tested on: Cardiac muscle cell; assay: Toxicity in human inducible pluripotent stem cell derived cardiomyocytes assessed as change in beating amplitude at 1.6 nM after 33 mins; type: cell-based; settings: 0.55 h, 0.0016 µM; procedure, shortened: as §2
[28] = tested on: Cardiac muscle cell; assay: Toxicity in human inducible pluripotent stem cell derived cardiomyocytes assessed as change in beating amplitude at 1.6 nM after 4 hrs; type: cell-based; settings: 0.0016 µM; procedure, shortened: as §2
[29] = tested on: Cardiac muscle cell; assay: Toxicity in human inducible pluripotent stem cell derived cardiomyocytes assessed as change in beating amplitude at 1.6 nM after 12 hrs; type: cell-based; settings: 0.0016 µM; procedure, shortened: as §2
[30] = tested on: Cardiac muscle cell; assay: Toxicity in human inducible pluripotent stem cell derived cardiomyocytes assessed as change in beating amplitude at 1.6 nM after 24 hrs; type: cell-based; settings: 0.0016 µM; procedure, shortened: as §2
[31] = tested on: Cardiac muscle cell; assay: Toxicity in human inducible pluripotent stem cell derived cardiomyocytes assessed as change in beating amplitude at 1.6 nM after 36 hrs; type: cell-based; settings: 0.0016 µM; procedure, shortened: as §2
[32] = tested on: Cardiac muscle cell; assay: Toxicity in human inducible pluripotent stem cell derived cardiomyocytes assessed as change in beating amplitude at 8 nM after 33 mins; type: cell-based; settings: 0.55 h, 0.008 µM; procedure, shortened: as §2
[33] = tested on: Cardiac muscle cell; assay: Toxicity in human inducible pluripotent stem cell derived cardiomyocytes assessed as change in beating amplitude at 8 nM after 66 mins; type: cell-based; settings: 1.1 h, 0.008 µM
Procedure, shortened: (§3)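 Cor.4U hiPSC-derived cardiomyocytes grown to stable beating cultures, then monitored by impedance in RTCA Cardio plates with 20 s recordings. Compounds tested as a dilution series from 0.32 nM to 5 μM, dosed twice 24 h apart, followed over 48 h. Beating amplitude is taken from each negative peak to the next positive peak and reported as percent change.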

[34] = tested on: Cardiac muscle cell; assay: Toxicity in human inducible pluripotent stem cell derived cardiomyocytes assessed as change in beating amplitude at 8 nM after 4 hrs; type: cell-based; settings: 0.008 µM; procedure, shortened: as §3
[35] = tested on: Cardiac muscle cell; assay: Toxicity in human inducible pluripotent stem cell derived cardiomyocytes assessed as change in beating amplitude at 8 nM after 12 hrs; type: cell-based; settings: 0.008 µM; procedure, shortened: as §2
[36] = tested on: Cardiac muscle cell; assay: Toxicity in human inducible pluripotent stem cell derived cardiomyocytes assessed as change in beating amplitude at 40 nM after 33 mins; type: cell-based; settings: 0.55 h, 0.04 µM; procedure, shortened: as §2
[37] = tested on: Cardiac muscle cell; assay: Toxicity in human inducible pluripotent stem cell derived cardiomyocytes assessed as change in beating amplitude at 40 nM after 66 mins; type: cell-based; settings: 1.1 h, 0.04 µM; procedure, shortened: as §2
[38] = tested on: Cardiac muscle cell; assay: Toxicity in human inducible pluripotent stem cell derived cardiomyocytes assessed as change in beating amplitude at 8 nM after 8 mins; type: cell-based; settings: 0.008 µM; procedure, shortened: as §3
[39] = tested on: Cardiac muscle cell; assay: Toxicity in human inducible pluripotent stem cell derived cardiomyocytes assessed as increase in beating amplitude at >= 40 nM up to 48 hrs; type: cell-based; procedure, shortened: as §3
[40] = tested on: Cardiac muscle cell; assay: Toxicity in human inducible pluripotent stem cell derived cardiomyocytes assessed as increase in beating amplitude at 8 nM up to 48 hrs; type: cell-based; settings: 0.008 µM; procedure, shortened: as §3

## CC1(C)[C@@H](OC(N)=O)C=C[C@]2(C=O)[C@H]3CC[C@]4(C)[C@@H](c5ccc(=O)oc5)[C@@H](Cl)C[C@]4(O)C3=CC[C@@H]12
[1]
  EC50: 3.7 nM
[2]
  EC50: 6 nM
[3]
  EC50: 5.8 nM
[4]
  EC50: 5.4 nM
[5]
  EC50: 6.8 nM
[6]
  EC50: 5.8 nM
[7]
  EC50: 2.3 nM
[8]
  EC50: 4.3 nM
[9]
  EC50: 15 nM
[10]
  EC50: 3.7 nM
[11]
  EC50: 5.7 nM
[12]
  EC50: 5.8 nM
[13]
  EC50: 3.7 nM
[14]
  EC50: 3.1 nM
[15]
  EC50: 6.3 nM
[16]
  EC50: 7 nM
[17]
  EC50: 9.7 nM
[18]
  EC50: 2.4 nM
[19]
  EC50: 4600 nM
[20]
  EC50: > 20000 nM
[21]
  Activity: 0.7%
[22]
  Activity: -1.9%
[23]
  Activity: 23%
[24]
  Activity: 30%
[25]
  Activity: 57%
[26]
  Activity: 30%
[27]
  Activity: -2.1%
[28]
  Activity: 9.7%
[29]
  Activity: 3.3%
[30]
  Activity: 2.8%
[31]
  Activity: 11%
[32]
  Activity: 7.5%
[33]
  Activity: 14%
[34]
  Activity: -19%
[35]
  Activity: -18%
[36]
  Activity: 13%
[37]
  Activity: -94%
[38]
  Activity: 3.9%
[39]
  Activity: Toxic
[40]
  Activity: Toxic
